Measurements as given in ChEMBL document CHEMBL1681633, “Design, synthesis, and in vitro characterization of novel hybrid peptidomimetic inhibitors of STAT3 protein” (Bioorg Med Chem, 2011).
Calls of active or inactive are those of the source. The calls are words filed in the database; no cut-off is given here.

Tests used:
[1] = molecular target: T1, Signal transducer and activator of transcription 3 (Mus musculus, UniProt P42227); test: Displacement of 5-carboxyfluorescein-GpYLPQTV-NH2 from mouse recombinant His-tagged STAT3-SH2 domain expressed in Escherichia coli BL21 (DE3) by fluorescence polarization assay
How it was run: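 His-tagged protein expressed in BL21(DE3), Ni-column purified. STAT3 150 nM incubated with serial inhibitor concentrations 60 min at 30 °C in 50 mM NaCl, 10 mM HEPES, 1 mM EDTA, 0.1% NP-40; 15 min equilibration at room temperature; 10 nM final probe added, 30 min room temperature, then FP read.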

[2] = molecular target: T1, Signal transducer and activator of transcription 3; test: Inhibition of STAT3 dimerization in mouse NIH3T3 cells expressing v-Src assessed as disruption of STAT3-STAT3: DNA complexation in nucleus after 30 mins by electrophoretic mobility shift assay; type: cell-based
How it was run: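 Nuclear extracts from NIH3T3/v-Src (constitutively active STAT3), equal total protein, pre-incubated 30 min at room temperature with increasing compound concentrations, then with radiolabelled hSIE probe; EMSA with densitometry quantification.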

[3] = molecular target: Signal transducer and activator of transcription 3 (Mus musculus) (UniProt P42227); test: Inhibition of STAT3 dimerization in v-Src transformed mouse NIH3T3 cells assessed as suppression of STAT3-DNA binding activity in nucleus at 100 uM after 24 hrs by electrophoretic mobility shift assay; type: cell-based
How it was run: (§1)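 NIH3T3/v-Src cells treated with 100 μM compound for 6 or 24 h; nuclear extracts then tested for STAT3 DNA binding in vitro with radiolabelled hSIE probe by EMSA.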

[4] = molecular target: Signal transducer and activator of transcription 3 (Mus musculus) (UniProt P42227); test: Inhibition of STAT3 dimerization in v-Src transformed mouse NIH3T3 cells assessed as suppression of STAT3-DNA binding activity in nucleus at 100 uM after 6 hrs by electrophoretic mobility shift assay; type: cell-based; how it was run: as §1
[5] = Metabolic stability in human Caco2 cells at 10 uM at pH 7.4 after 90 mins by LC/MS analysis; type: ADME, cell-based; conditions: Caco-2 cells, read-out: Stability
How it was run: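 Caco-2 monolayers grown on PET membrane inserts (1.0 µm pore) at 75,000 cells/cm² and used on day 25, fully polarized and differentiated. Compound at 10 μM final, non-gradient pH 7.4/7.4, 90 min. Samples analysed by narrow-window mass-extraction LC/QTof-MS for parent-compound peak areas. Percent recovered or transported calculated relative to the initial dosing concentration.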

Caco-2 = test: Apparent permeability across apical to basolateral side in human Caco2 cells at 10 uM at pH 7.4 after 90 mins by LC/MS analysis; type: ADME, cell-based; conditions: caco-2, pH 7.4, […]
[6] = molecular target: T1, Signal transducer and activator of transcription 3; test: Inhibition of mouse recombinant SH2 domain of His-tagged full-length STAT3 by surface plasmon resonance assay
How it was run: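 Purified STAT3 captured on a HisCap sensor chip by injecting 50 μg/ml protein; inhibitors at various concentrations in 1X PBS, 0.5% DMSO running buffer passed over chip; association and dissociation rate constants recorded, their ratio taken as KD.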

[7] = molecular target: T2, Signal transducer and activator of transcription 1 (Mus musculus, UniProt P42225); test: Displacement of 5-carboxyfluorescein-GpYDKPHVL-NH2 from mouse recombinant His-tagged STAT1-SH2 domain expressed in Escherichia coli BL21 (DE3) by fluorescence polarization assay
T2 sequence (P42225 whole entry): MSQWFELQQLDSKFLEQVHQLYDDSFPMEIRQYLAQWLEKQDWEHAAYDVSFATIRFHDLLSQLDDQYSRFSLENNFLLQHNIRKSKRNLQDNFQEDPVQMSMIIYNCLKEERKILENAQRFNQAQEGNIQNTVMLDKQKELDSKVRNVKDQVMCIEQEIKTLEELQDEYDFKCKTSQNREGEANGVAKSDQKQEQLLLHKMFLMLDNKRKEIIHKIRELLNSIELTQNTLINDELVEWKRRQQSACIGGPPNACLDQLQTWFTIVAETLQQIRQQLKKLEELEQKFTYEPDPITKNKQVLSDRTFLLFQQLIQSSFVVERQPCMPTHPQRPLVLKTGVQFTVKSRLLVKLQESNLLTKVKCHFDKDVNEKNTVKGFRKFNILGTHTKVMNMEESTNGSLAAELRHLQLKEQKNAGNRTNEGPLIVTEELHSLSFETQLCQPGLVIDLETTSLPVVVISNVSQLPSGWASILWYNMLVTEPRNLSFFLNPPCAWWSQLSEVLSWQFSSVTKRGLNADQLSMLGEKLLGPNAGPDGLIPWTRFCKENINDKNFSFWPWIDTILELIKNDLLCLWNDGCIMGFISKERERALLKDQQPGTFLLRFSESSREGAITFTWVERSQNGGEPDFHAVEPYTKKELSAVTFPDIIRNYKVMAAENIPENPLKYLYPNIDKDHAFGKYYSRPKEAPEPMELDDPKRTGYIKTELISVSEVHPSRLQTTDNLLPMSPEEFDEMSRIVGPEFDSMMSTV
How it was run: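 His-tagged protein expressed in BL21(DE3), Ni-column purified. STAT1 80 nM incubated with serial inhibitor concentrations 60 min at 30 °C in 50 mM NaCl, 10 mM HEPES, 1 mM EDTA, 0.1% NP-40; 15 min equilibration at room temperature; 10 nM final probe added, 30 min room temperature, then FP read.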

NIH3T3 = test: Antiproliferative activity against mouse NIH/3T3 cells assessed as suppression of cell viability at 50 uM after 24 hrs by CyQuant cell viability assay; type: functional
HL-60 = test: Antiproliferative activity against human HL60 cells assessed as suppression of cell viability after 24 hrs by CyQuant cell viability assay; type: functional, cell-based; conditions: HL-60, 24 h
How it was run: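 Cells incubated 24 h with a range of inhibitor concentrations; HL-60 cells (no aberrant STAT3 signalling) run as control alongside DU145, Panc-1, NIH3T3/vSrc and breast cancer lines. Viability/growth read by CyQuant assay.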

PANC-1 = test: Antiproliferative activity against human PANC1 cells assessed as suppression of cell viability at 50 uM after 24 hrs by CyQuant cell viability assay; type: functional
How it was run: (§2)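 Cancer cells (human breast MDA-MB-231, pancreatic Panc-1, prostate DU-145) treated with a range of inhibitor concentrations, 30–50 μM, for 24 h. Growth and viability read by CyQuant cell proliferation/viability assay.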

DU-145 = test: Antiproliferative activity against human DU145 cells assessed as suppression of cell viability at 50 uM after 24 hrs by CyQuant cell viability assay; type: functional; how it was run: as §2
MDA-MB-468 (human) = test: Antiproliferative activity against human MDA-MB-468 cells assessed as suppression of cell viability at 50 uM after 24 hrs by CyQuant cell viability assay

T1 sequence (P42227 whole entry, the tested form may be a part): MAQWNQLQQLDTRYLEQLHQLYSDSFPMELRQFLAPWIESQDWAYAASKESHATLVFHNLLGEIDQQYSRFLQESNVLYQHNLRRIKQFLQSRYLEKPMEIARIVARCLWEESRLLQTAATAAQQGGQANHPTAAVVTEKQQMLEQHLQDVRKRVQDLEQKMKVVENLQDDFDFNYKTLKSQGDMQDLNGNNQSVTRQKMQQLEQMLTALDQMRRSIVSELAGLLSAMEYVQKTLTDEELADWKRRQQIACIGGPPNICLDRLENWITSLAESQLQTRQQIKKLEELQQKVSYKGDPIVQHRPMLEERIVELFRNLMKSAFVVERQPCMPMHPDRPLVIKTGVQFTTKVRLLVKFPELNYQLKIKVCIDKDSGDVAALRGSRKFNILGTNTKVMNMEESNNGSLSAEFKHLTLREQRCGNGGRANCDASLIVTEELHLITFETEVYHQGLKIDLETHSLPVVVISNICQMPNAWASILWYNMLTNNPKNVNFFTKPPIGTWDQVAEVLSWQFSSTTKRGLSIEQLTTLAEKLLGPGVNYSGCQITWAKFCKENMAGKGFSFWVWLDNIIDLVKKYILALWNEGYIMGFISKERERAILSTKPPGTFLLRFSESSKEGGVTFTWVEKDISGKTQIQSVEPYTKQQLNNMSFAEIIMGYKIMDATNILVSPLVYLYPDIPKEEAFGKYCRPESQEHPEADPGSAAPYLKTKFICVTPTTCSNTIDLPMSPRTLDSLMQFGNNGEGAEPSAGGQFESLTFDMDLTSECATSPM
Signal transducer and activator of transcription 3 (Mus musculus), sequence (P42227 whole entry): as the sequence (P42227 whole entry, the tested form may be a part) above

SMILES	Ki [1] [µM]	IC50 [2] [µM]	other results
CC(C)C[C@H](NC(=O)[C@H](Cc1ccc(OP(=O)(O)O)cc1)NC(=O)c1ccc(C#N)cc1)C(=O)Nc1cc(C(=O)NCc2ccccc2)cc(-c2ccc(C#N)cc2)c1	36	60	–
CC(C)C[C@H](NC(=O)[C@H](Cc1ccc(O)cc1)NC(=O)c1ccc(C#N)cc1)C(=O)Nc1cc(C(=O)NCc2ccccc2)cc(-c2ccc(C(N)=O)cc2)c1	–	190	Activity [3]: inactive; Activity [4]: inactive; remaining at […], 10 µM [5]: 36%; Papp (Caco-2): > 0.5 ×10⁻⁶ cm/s; Kd [6]: 17 µM
CC(C)C[C@H](NC(=O)[C@H](Cc1ccc(OP(=O)(O)O)cc1)NC(=O)c1ccc(C#N)cc1)C(=O)Nc1cc(C(=O)NCc2ccccc2)cc(-c2ccc(C(N)=O)cc2)c1	9	5	Activity [3]: Active; inhibition [4]: 50%; Ki [7]: 16.5 µM; Kd [6]: 0.205 µM
CC(C)C[C@H](NC(=O)[C@H](Cc1ccc(OP(=O)(O)O)cc1)NC(=O)c1ccc(C#N)cc1)C(=O)Nc1ccc(C(=O)NCc2ccccc2)c(-c2cccc(C#N)c2)c1	13	64	–
CC(C)C[C@H](NC(=O)[C@H](Cc1ccc(OP(=O)(O)O)cc1)NC(=O)c1ccc(C#N)cc1)C(=O)Nc1ccc(C(=O)NCc2ccccc2)c(-c2ccc(C(N)=O)cc2)c1	5	73.1	Activity (NIH3T3): 50%; IC50 (HL-60): > 200 µM; Activity [3]: Active; inhibition [4]: > 80%; Ki [7]: 6.3 µM; Papp (Caco-2): < 0.5 ×10⁻⁶ cm/s; Kd [6]: 0.9 µM; Activity (PANC-1): 50%; Activity (DU-145): 50%; Activity (MDA-MB-468 (human)): 50%
CC(C)C[C@H](NC(=O)[C@H](Cc1ccc(OP(=O)(O)O)cc1)NC(=O)c1ccc(C#N)cc1)C(=O)Nc1ccc(C(=O)NCc2ccccc2)c(-c2ccc(C#N)cc2)c1	11	33	–
CC(C)C[C@H](NC(=O)[C@H](Cc1ccc(O)cc1)NC(=O)c1ccc(C#N)cc1)C(=O)Nc1ccc(C(=O)NCc2ccccc2)c(-c2ccc(C(N)=O)cc2)c1	–	103	Activity [3]: Active; Activity [4]: Active; remaining at […], 10 µM [5]: 52%; Papp (Caco-2): > 0.5 ×10⁻⁶ cm/s; Kd [6]: 12 µM
COC(=O)c1ccc(-c2cc(NC(=O)[C@H](CC(C)C)NC(=O)[C@H](Cc3ccc(OP(=O)(O)O)cc3)NC(=O)c3ccc(C#N)cc3)ccc2C(=O)NCc2ccccc2)cc1	26	> 200	–
CC(C)C[C@H](NC(=O)[C@H](Cc1ccc(OP(=O)(O)O)cc1)NC(=O)c1ccc(C#N)cc1)C(=O)Nc1cc(C(=O)NCc2ccccc2)cc(-c2cccc(C#N)c2)c1	18	92	–
COC(=O)c1cccc(-c2cc(NC(=O)[C@H](CC(C)C)NC(=O)[C@H](Cc3ccc(OP(=O)(O)O)cc3)NC(=O)c3ccc(C#N)cc3)cc(C(=O)NCc3ccccc3)c2)c1	23	66	–
CC(C)C[C@H](NC(=O)[C@H](Cc1ccc(OP(=O)(O)O)cc1)NC(=O)c1ccc(C#N)cc1)C(=O)Nc1ccc(C(=O)NCc2ccccc2)c(-c2cccc(C(N)=O)c2)c1	15	62	–
COC(=O)c1ccc(-c2cc(NC(=O)[C@H](CC(C)C)NC(=O)[C@H](Cc3ccc(OP(=O)(O)O)cc3)NC(=O)c3ccc(C#N)cc3)cc(C(=O)NCc3ccccc3)c2)cc1	25	112	–
CC(C)C[C@H](NC(=O)[C@H](Cc1ccc(OP(=O)(O)O)cc1)NC(=O)c1ccc(C#N)cc1)C(=O)Nc1cc(C(=O)NCc2ccccc2)cc(-c2cccc(C(N)=O)c2)c1	38	188	–
COC(=O)c1cccc(-c2cc(NC(=O)[C@H](CC(C)C)NC(=O)[C@H](Cc3ccc(OP(=O)(O)O)cc3)NC(=O)c3ccc(C#N)cc3)ccc2C(=O)NCc2ccccc2)c1	10	40	–
